Shown are actives, neighbours in structure and some others; about 1.6% of the full set was active somewhere.
TLR4-MyD88 BLA: TLR4-MyD88 interaction inhibition in cells. O00206+Q99836. HeLa CL3-4 TLR4/MyD88 BLA complementation, FRET ratio. inhibition, % at 8.4 µM. 200,000 compounds, 0.18% hits. AID 861; in the data active = inhibition above about 25%
SR-BI uptake up: activators of SR-BI mediated HDL lipid uptake; CHO ldlA[mSR-BI] cells, DiI-HDL uptake fluorescence, 3 h; 100 = double the neutral-control signal; activation, % at 12.5 µM; 320,000 compounds, 0.096% hits;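 active = mean replicate activation of at least 60% and every replicate at or above 60%; inconclusive = mean or all-replicate condition met, but not both; inactive = mean below 60% and not all replicates reaching 60%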
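Material – SR-BI-overexpressing, LDLR-lacking CHO cells · Medium – BSA-supplemented, HEPES-buffered Ham's F12, pH 7.4 · Doses – single concentration · Times – compound with DiI-HDL co-incubation, 3 h at 37 °C · Measured by – bottom-read fluorescence, 550/595 nm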
SR-BI HDL uptake: blocks mouse SR-BI lipid uptake from DiI-HDL. 320,000 compounds, 0.96% hits. Q61009. inhibition, % at 12.5 µM. ldlA[mSR-BI] CHO cells, DiI-HDL uptake fluorescence, 3 h;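 active = mean replicate inhibition of at least 70% and a set share of replicates each scoring 70 or more; inconclusive = meets just one of the two criteria; inactive = fails both criteria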
Target sequence (Q61009 whole entry, looked up): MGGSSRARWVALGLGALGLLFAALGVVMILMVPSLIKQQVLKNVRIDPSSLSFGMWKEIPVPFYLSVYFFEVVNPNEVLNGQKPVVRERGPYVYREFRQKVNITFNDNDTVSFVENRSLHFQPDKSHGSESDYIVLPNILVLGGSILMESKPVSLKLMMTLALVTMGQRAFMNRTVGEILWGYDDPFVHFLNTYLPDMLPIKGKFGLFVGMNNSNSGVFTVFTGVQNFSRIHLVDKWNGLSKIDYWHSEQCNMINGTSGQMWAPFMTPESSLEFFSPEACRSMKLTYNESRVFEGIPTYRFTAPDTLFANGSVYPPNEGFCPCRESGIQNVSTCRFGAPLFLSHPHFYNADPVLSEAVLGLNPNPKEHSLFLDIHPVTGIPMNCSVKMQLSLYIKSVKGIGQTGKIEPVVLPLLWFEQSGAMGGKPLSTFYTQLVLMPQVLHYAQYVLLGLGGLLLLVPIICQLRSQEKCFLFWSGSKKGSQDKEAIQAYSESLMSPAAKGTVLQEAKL
NOD2-RIPK2 inh: NOD2-RIPK2 protein interaction inhibition; O43353; CHO BLA complementation NOD2-RIPK2, CCF4 ratio; inhibition, % at 4.98 µM; 360,000 compounds, 0.38% hits; AID 624267; in the data active = inhibition above about 21%
Lipid droplet: modulators of hepatic lipid droplet formation | 240,000 compounds, 0.4% hits | AML12 mouse hepatocytes, oleate lipid droplets, BODIPY imaging | AID 1656 | inhibition, % at 6.5 µM;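 active = lipid droplet intensity inhibited by at least 50%, with more than 500 cells counted; inconclusive = wells with under 300 cells, treated as cytotoxic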
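Technique: fluorescence imaging, 20x objective, two fields per well / Assay system: AML12 hepatocytes (mouse) / Measure: % inhibition of lipid droplet signal / Doses: 6.5 µM single-point dosing / Incubation: overnight exposure / Reagent: 100 µM oleic acid challenge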
TLR9-MyD88 inh: blocks human TLR9 binding to MyD88 | CHO BLA complementation TLR9-MyD88, CCF4 FRET ratio | inhibition, % at 4.98 µM | 340,000 compounds, 0.21% hits;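 active = inhibition above the mean over all tested compounds plus 3 SD, cut at about 21% in these data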
Each line names hits and unclear results; the compound was inactive in the other large screens.

COc1cc2c(cc1OC)C(COc1cc(C)cc(C)c1)N(C(C)=O)CC2 (stereo unspecified)	none (no result: TLR4-MyD88 BLA)
CC(C)C(=O)NC(NC(=S)Nc1cccc2cccnc12)C(Cl)(Cl)Cl (stereo unspecified)	SR-BI HDL uptake 74 (no result: Lipid droplet)
COc1ccc(-c2cc(C(=O)N/N=C/c3ccc4c(c3)OCO4)c3ccccc3n2)c(OC)c1	none (no result: Lipid droplet)
CCC(CC)NC(=O)CON=C1c2ccccc2-c2ccccc21	SR-BI HDL uptake 72.4
CCc1nnc(NC(=O)C2CCCN(c3nc4ccccc4s3)C2)s1 (stereo unspecified)	none (no result: Lipid droplet)
O=C(Nc1nc(-c2ccc(Cl)cc2Cl)cs1)C1CCCO1 (stereo unspecified)	Lipid droplet 53.7
COc1ccc2sc(-c3ccc(SC)cc3)c(-c3ccc(O)cc3)c2c1	SR-BI HDL uptake 76 (no result: TLR4-MyD88 BLA, Lipid droplet)
O=C(Nc1ccccc1)c1ccc(Nc2c([N+](=O)[O-])cc([N+](=O)[O-])c3ccccc23)cc1	SR-BI HDL uptake 87.8
COc1ccc(OC)c(C=Nc2ccccc2-c2nc3ccccc3[nH]2)c1	none
CC(=O)Nc1ccc(-c2ccnc3c2CC(C)(C(=O)NCc2ccncc2)O3)cc1 (stereo unspecified)	none (no result: TLR4-MyD88 BLA, SR-BI uptake up, SR-BI HDL uptake, Lipid droplet, TLR9-MyD88 inh)
COCCNC(=O)c1cc2sccc2n1C	none
COc1cc([N+](=O)[O-])cc(/C=N/NC(=O)c2cc(C)nc3ccccc23)c1O	none (no result: TLR4-MyD88 BLA)
Cc1ccc(C(=O)Nc2nnc(NC(=S)Nc3ccccc3)s2)cc1	SR-BI HDL uptake inconclusive
COc1ccc(-c2nn(-c3ccccc3)cc2/C=N/Nc2ccc3ccccc3n2)cc1OC	none (no result: Lipid droplet)
Cn1c(SCC(=O)N2CCCc3ccccc32)nnc1-c1cccs1	none (no result: Lipid droplet)
Cc1ccc(C)c(Nc2c([N+](=O)[O-])ccc3nonc23)c1	none (no result: TLR4-MyD88 BLA)
CC(=O)Nc1ccc(NC(=O)C(C)OC(=O)CCc2c[nH]c3ccccc23)cc1 (stereo unspecified)	none (no result: TLR4-MyD88 BLA, Lipid droplet)
COc1ccc(/C=C2\Sc3ccc(C(=O)NCCCN4CCCC4)cc3N(C)C2=O)cc1OC	SR-BI HDL uptake 78 (no result: TLR4-MyD88 BLA)
O=C(Cc1ccc(Cl)cc1)N1CCc2ccccc2C1	SR-BI uptake up 449 (no result: TLR4-MyD88 BLA, Lipid droplet)
COc1ccc(C(=O)Nc2cc3c4c(c2)C(C)C(=O)N4CCC3)cc1OC (stereo unspecified)	SR-BI HDL uptake 79 (no result: TLR4-MyD88 BLA, Lipid droplet)
Cc1cc(C)nc(NC(=O)C2c3ccccc3Oc3ccccc32)n1	none (no result: TLR9-MyD88 inh)
Cc1nnc(C)n1/N=C/c1c(O)ccc2ccccc12	none (no result: TLR4-MyD88 BLA, SR-BI uptake up, SR-BI HDL uptake)
N#Cc1ccc(NC(=O)Nc2cccc(C#N)c2)cc1	none (no result: TLR4-MyD88 BLA)
COc1cc(OC)cc(C(=O)O/N=C(\N)c2ccccn2)c1	none (no result: TLR4-MyD88 BLA, SR-BI uptake up, SR-BI HDL uptake, TLR9-MyD88 inh)
CCOc1ccccc1NC(=O)c1sc2ncn(CC(=O)N3CCOCC3)c(=O)c2c1C	SR-BI HDL uptake 71 (no result: TLR4-MyD88 BLA)
O=C(Nc1nc(-c2cccc3ccccc23)cs1)c1ccc2c(c1)S(=O)(=O)c1ccccc1C2=O	SR-BI HDL uptake 72.5
O=C(Nc1nc(-c2ccccc2)cs1)c1ccc2c(c1)S(=O)(=O)c1ccccc1C2=O	none
O=C(Nc1ccc(N2CCCC2)cc1)c1cccc(-c2cc3ccccc3oc2=O)c1	SR-BI HDL uptake 90.0
COc1ccc(C(CC(=O)O)c2cc(OC)c(OC)c(OC)c2)cc1OC (stereo unspecified)	SR-BI uptake up 430.4 (no result: TLR4-MyD88 BLA, Lipid droplet)
COc1cccc(NC(=O)c2sc3ncn(CC(=O)N4CCN(c5ccccn5)CC4)c(=O)c3c2C)c1	SR-BI HDL uptake 79 (no result: TLR4-MyD88 BLA)
Cn1nnnc1SCCNC(=O)C1CCC(=O)N(Cc2ccccc2F)C1 (stereo unspecified)	SR-BI uptake up 71.9 (no result: TLR4-MyD88 BLA)
CC(C)=NOc1nc(N(C)C)nc(N(C)C)n1	none
CCC(CC)C(=O)Nc1cc(C(=O)OC)ccc1C(=O)OC	SR-BI uptake up 67
C=CC(C)(C)c1c(O)c(CC=C(C)C)c(O)c2c(=O)c3ccc(O)c(O)c3oc12	SR-BI HDL uptake 122.6 (no result: TLR4-MyD88 BLA, Lipid droplet)
Cc1cc(=O)oc2ccc(OCC(=O)N(Cc3ccc(F)cc3)Cc3ccco3)cc12	none
COc1cc(-c2ccc3oc(-c4ccsc4)c(C#CC4(O)CCCCC4)c3c2)cc(OC)c1OC	SR-BI HDL uptake 76 (no result: TLR4-MyD88 BLA, Lipid droplet)
Cc1nc2ccccc2c(=O)n1/N=C/c1ccc2ccccc2c1O	SR-BI HDL uptake 90 (no result: TLR4-MyD88 BLA)
